Measured values taken from ChEMBL document CHEMBL1629668, “Activity of anidulafungin in a murine model of Candida krusei infection: evaluation of mortality and disease burden by quantitative tissue cultures and measurement of serum (1,3)-beta-D-glucan levels” (2009).
Converted amounts (≈) assume the structure as drawn. The source made the active and inactive calls. Numbered stars: 1 amine (or outer) side, 2 acyl side, 3 side chain; on linkers, the order of the positions; unused ones are H or OH. Bridge positions count the residues as written; N and C are the ends. Square brackets hold non-standard residues; d marks the D form. Peptide text beside a SMILES is read from it. * marks the point of attachment. pTerphenylCO(4''-OnC5H11) = CCCCCOc1ccc(-c2ccc(-c3ccc(C(=O)*)cc3)cc2)cc1; Orn(4R-OH,5R-OH) = O=C([C@H](C[C@@H](O)[C@@H](O)N[*:3])N[*:1])[*:2]; hTyr(3S-OH,4S-OH) = N[C@H](C(=O)O)[C@H](O)[C@@H](O)c1ccc(O)cc1; Pro(3S-OH,4S-Me) = C[C@H]1CN[C@H](C(=O)O)[C@H]1O; Hyp = O=C(O)[C@@H]1C[C@@H](O)CN1

How the values were obtained:
Pichia kudriavzevii [1] = assay: Antimicrobial activity against Candida krusei LMR 39-14 infected in immunosuppressed CF-1 mouse assessed as decrease in kidney bacterial burden at 10 mg/kg, ip administered once daily for 5 days measured after 5 days (Rvb= 6.66); format: functional; conditions: route intraperitoneal
Pichia kudriavzevii [2] = assay: Antimicrobial activity against Candida krusei LMR 39-14 infected in immunosuppressed CF-1 mouse assessed as decrease in kidney bacterial burden at 20 mg/kg, ip administered once daily for 5 days measured after 5 days (Rvb= 5.22); format: functional; conditions: route intraperitoneal
Pichia kudriavzevii [3] = assay: Antimicrobial activity against Candida krusei LMR 39-14 infected in immunosuppressed CF-1 mouse assessed as decrease in kidney bacterial burden at 10 mg/kg, ip administered once daily for 5 days measured after 10 days (Rvb= 5.22); format: functional; conditions: route intraperitoneal
Pichia kudriavzevii [4] = assay: Antimicrobial activity against Candida krusei LMR 39-14 infected in immunosuppressed CF-1 mouse assessed as decrease in kidney bacterial burden at 20 mg/kg, ip administered once daily for 5 days measured after 10 days (Rvb= 5.22); format: functional; conditions: route intraperitoneal
Pichia kudriavzevii [5] = assay: Antimicrobial activity against Candida krusei LMR 39-14 infected in immunosuppressed CF-1 mouse assessed as serum 1,3-beta-D-glucan level at 10 mg/kg, ip administered once daily for 5 days measured after 5 days (Rvb= 6.66); format: functional; conditions: route intraperitoneal
In short: (§1)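 Serum (1,3)-β-D-glucan in immunosuppressed CF-1 mice (5-FU 200 mg/kg i.p. day −3, dexamethasone 4 mg/kg s.c. day 0) infected i.v. with 1.3×10^7 to 1.5×10^7 CFU. Mice dosed i.p. q24h for 5 days with saline placebo. Blood taken from five mice per group on day 5 or 10 post-inoculation and assayed with the Fungitell kit (threshold 31 pg/ml). Groups compared by Kruskal-Wallis; duplicate runs pooled.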

Pichia kudriavzevii [6] = assay: Antimicrobial activity against Candida krusei LMR 39-14 infected in immunosuppressed CF-1 mouse assessed as serum 1,3-beta-D-glucan level at 20 mg/kg, ip administered once daily for 5 days measured after 5 days (Rvb= 5.22); format: functional; conditions: route intraperitoneal; in short: as §1
Pichia kudriavzevii [7] = assay: Antimicrobial activity against Candida krusei LMR 39-14 infected in immunosuppressed CF-1 mouse assessed as serum 1,3-beta-D-glucan level at 10 mg/kg, ip administered once daily for 5 days measured after 10 days (Rvb= 5.22); format: functional; conditions: route intraperitoneal; in short: as §1
Pichia kudriavzevii [8] = assay: Antimicrobial activity against Candida krusei LMR 39-14 infected in immunosuppressed CF-1 mouse assessed as serum 1,3-beta-D-glucan level at 20 mg/kg, ip administered once daily for 5 days measured after 10 days (Rvb= 5.22); format: functional; conditions: route intraperitoneal; in short: as §1
Pichia kudriavzevii [9] = assay: Antimicrobial activity against Candida krusei LMR 39-14 infected in immunosuppressed CF-1 mouse assessed as increased survival of mouse at 10 mg/kg, ip administered once daily for 5 days relative to control; format: functional, organism-based; set-up: dose 10 mg/kg
In short: (§2)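 Same immunosuppressed CF-1 model: 5-FU 200 mg/kg i.p. on day −3, dexamethasone 4 mg/kg s.c. on day 0, i.v. tail inoculation of 1.3×10^7 to 1.5×10^7 CFU. Treatment i.p. q24h for 5 days with saline placebo. Fifteen mice per group observed for survival; run in duplicate with data pooled; Kaplan-Meier estimates compared by log-rank test.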

Pichia kudriavzevii [10] = assay: Antimicrobial activity against Candida krusei LMR 39-14 infected in immunosuppressed CF-1 mouse assessed as increased survival of mouse at 20 mg/kg, ip administered once daily for 5 days relative to control; format: functional, organism-based; set-up: dose 20 mg/kg; in short: as §2
Pichia kudriavzevii [11] = assay: Antimicrobial activity against Candida krusei LMR 39-14 by M27-A3 microdilution method; format: functional
Pichia kudriavzevii [12] = assay: Antimicrobial activity against Candida krusei by […]; format: functional
Pichia kudriavzevii [13] = assay: Antimicrobial activity against Candida krusei LMR 39-14 infected in immunosuppressed CF-1 mouse assessed as decrease in kidney bacterial burden at 40 mg/kg, ip administered once daily for 5 days measured after 5 days (Rvb= 6.66); format: functional; conditions: route intraperitoneal
Pichia kudriavzevii [14] = assay: Antimicrobial activity against Candida krusei LMR 39-14 infected in immunosuppressed CF-1 mouse assessed as decrease in kidney […] burden at 40 mg/kg, ip administered once daily for 5 days measured after 10 days (Rvb= 5.22); format: functional; conditions: route intraperitoneal
Pichia kudriavzevii [15] = assay: Antimicrobial activity against Candida krusei LMR 39-14 infected in immunosuppressed CF-1 mouse assessed as serum 1,3-beta-D-glucan level at 40 mg/kg, ip administered once daily for 5 days measured after 5 days (Rvb= 6.66); format: functional; conditions: route intraperitoneal; in short: as §1
Pichia kudriavzevii [16] = assay: Antimicrobial activity against Candida krusei LMR 39-14 infected in immunosuppressed CF-1 mouse assessed as serum 1,3-beta-D-glucan level at 40 mg/kg, ip administered once daily for 5 days measured after 10 days (Rvb= 5.22); format: functional; conditions: route intraperitoneal; in short: as §1
Pichia kudriavzevii [17] = assay: Antimicrobial activity against Candida krusei LMR 39-14 infected in immunosuppressed CF-1 mouse assessed as increased survival of mouse at 40 mg/kg, ip administered once daily for 5 days relative to control; format: functional, organism-based; set-up: dose 40 mg/kg; in short: as §2
Pichia kudriavzevii [18] = assay: Antimicrobial activity against Candida krusei LMR 39-14 infected in immunosuppressed CF-1 mouse assessed as decrease in kidney bacterial burden at 1 mg/kg, ip administered once daily for 5 days measured after 5 days (Rvb= 6.66); format: functional; conditions: route intraperitoneal
In short: (§3)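 C. krusei clinical bloodstream isolate given IV by tail vein at 1.3×10^7 to 1.5×10^7 CFU/mouse, with inoculum confirmed by plating. Mice immunosuppressed with 5-FU 200 mg/kg i.p. 3 days before and dexamethasone 4 mg/kg s.c. on the day of infection. Treatment i.p. q24h for 5 days. Five mice/group killed day 5 or day 10. Both kidneys homogenized and plated on Sabouraud agar for 48 h; log10 CFU/g; detection limit 40 CFU/g; ANOVA; duplicate runs pooled.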

Pichia kudriavzevii [19] = assay: Antimicrobial activity against Candida krusei LMR 39-14 infected in immunosuppressed CF-1 mouse assessed as decrease in kidney bacterial burden at 1 mg/kg, ip administered once daily for 5 days measured after 10 days (Rvb= 5.22); format: functional; conditions: route intraperitoneal; in short: as §3
Pichia kudriavzevii [20] = assay: Antimicrobial activity against Candida krusei LMR 39-14 infected in immunosuppressed CF-1 mouse assessed as serum 1,3-beta-D-glucan level at 1 mg/kg, ip administered once daily for 5 days measured after 5 days (Rvb= 6.66); format: functional; conditions: route intraperitoneal
Pichia kudriavzevii [21] = assay: Antimicrobial activity against Candida krusei LMR 39-14 infected in immunosuppressed CF-1 mouse assessed as serum 1,3-beta-D-glucan level at 1 mg/kg, ip administered once daily for 5 days measured after 10 days (Rvb= 5.22); format: functional; conditions: route intraperitoneal
Pichia kudriavzevii [22] = assay: Antimicrobial activity against Candida krusei LMR 39-14 infected in immunosuppressed CF-1 mouse assessed as increased survival of mouse at 1 mg/kg, ip administered once daily for 5 days relative to control; format: functional, organism-based; set-up: dose 1 mg/kg
In short: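 Immunosuppression used 5-FU 200 mg/kg i.p. on day −3 and dexamethasone 4 mg/kg s.c. on day 0. C. krusei bloodstream isolate was given IV via tail vein at 1.3×10^7 to 1.5×10^7 CFU. Drug i.p. q24h for 5 days, saline placebo. Fifteen mice/group per run followed for survival; experiment in duplicate, pooled. Kaplan-Meier estimates compared by log-rank test.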

CCCCCOc1ccc(-c2ccc(-c3ccc(C(=O)N[C@H]4C[C@@H](O)[C@@H](O)NC(=O)[C@@H]5[C@@H](O)[C@@H](C)CN5C(=O)[C@H]([C@@H](C)O)NC(=O)[C@H]([C@H](O)[C@@H](O)c5ccc(O)cc5)NC(=O)[C@@H]5C[C@@H](O)CN5C(=O)[C@H]([C@@H](C)O)NC4=O)cc3)cc2)cc1 [ANIDULAFUNGIN] ({pTerphenylCO(4''-OnC5H11)}-[Orn(4R-OH,5R-OH)]T[Hyp][hTyr(3S-OH,4S-OH)]T[Pro(3S-OH,4S-Me)]; lactam 1-C)
log10CFU/g (Pichia kudriavzevii [1]): 4.06
log10CFU/g (Pichia kudriavzevii [2]): 3.97
log10CFU/g (Pichia kudriavzevii [3]): 0.96
log10CFU/g (Pichia kudriavzevii [4]): 1.59
Activity (Pichia kudriavzevii [5]): 256 pg/mL
Activity (Pichia kudriavzevii [6]): 351 pg/mL
Activity (Pichia kudriavzevii [7]): 624 pg/mL
Activity (Pichia kudriavzevii [8]): 693 pg/mL
Activity (Pichia kudriavzevii [9]): Active
Activity (Pichia kudriavzevii [10]): Active
MIC (Pichia kudriavzevii [11]): 0.06 µg/mL (≈ 0.0526 µM)
MIC90 (Pichia kudriavzevii [12]): 0.06 µg/mL (≈ 0.0526 µM)

OC(Cn1cncn1)(Cn1cncn1)c1ccc(F)cc1F [FLUCONAZOLE]
log10CFU/g (Pichia kudriavzevii [13]): 7.01
log10CFU/g (Pichia kudriavzevii [14]): 4.77
Activity (Pichia kudriavzevii [15]): 2714 pg/mL
Activity (Pichia kudriavzevii [16]): 1292 pg/mL
Activity (Pichia kudriavzevii [17]): Active
MIC (Pichia kudriavzevii [11]): > 64 µg/mL

C[C@@H]1[C@H](O)[C@@H](C)/C=C/C=C/C=C/C=C/C=C/C=C/C=C/[C@H](O[C@@H]2O[C@H](C)[C@@H](O)[C@H](N)[C@@H]2O)C[C@@H]2O[C@](O)(C[C@@H](O)C[C@@H](O)[C@H](O)CC[C@@H](O)C[C@@H](O)CC(=O)O[C@H]1C)C[C@H](O)[C@H]2C(=O)O [AMPHOTERICIN B]
log10CFU/g (Pichia kudriavzevii [18]): 5.95
log10CFU/g (Pichia kudriavzevii [19]): 4.96
Activity (Pichia kudriavzevii [20]): 2559 pg/mL
Activity (Pichia kudriavzevii [21]): 1742 pg/mL
Activity (Pichia kudriavzevii [22]): Active
